The values below come from ChEMBL document CHEMBL2093137, “WHO-TDR NTD Screening”.

Converted amounts (≈) assume the structure as drawn. A value given as a limit tells only on which side of the number the result lay.

Data set [1] deals with Trypanosoma brucei brucei. Nature of the data set: WHO-TDR: Human African Trypanosomiasis (HAT). Format: functional, organism-based. The settings on record: Squib-427. An outline of the steps: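 Screening used a 10,000-compound diverse library supplied by Life Chemicals and filtered for drug-likeness and reactive groups. Whole bloodstream-form parasites of Trypanosoma brucei Squib 427 strain were assayed according to previously published standard procedures, with reference drugs as positive controls. The reported measure is IC50, reflecting antiparasitic potency.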

In the next data set the test system is Plasmodium falciparum K1. The data set can be described thus: WHO-TDR: Malaria. Format: functional, organism-based, Homo sapiens. Particulars: Erythrocyte. An outline of the steps:
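This whole-organism screen covered 10,000 drug-likeness-filtered and reactive-group-filtered compounds from Life Chemicals. The target was the Plasmodium falciparum K1 strain in human red blood cells, and the readout was antiplasmodial IC50.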

The test system of a further data set is Leishmania infantum. The data set can be described thus: WHO-TDR: Leishmaniasis. It is filed as functional, organism-based, Mus musculus. The settings on record: Macrophage. An outline of the steps: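 The screened collection came from Life Chemicals: 10,000 diverse compounds selected after filtering for drug-likeness and reactive groups. Each was tested in a whole-organism assay against Leishmania infantum MHOM/MA(BE)/67 amastigotes inside murine peritoneal macrophages, using previously published standard procedures and a reference drug as positive control. Results are IC50 values for antiparasitic potency.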

The next data set deals with Schistosoma mansoni. The data set can be described thus: WHO-TDR: Schistosomiasis. Format: functional. On the set-up: concentration or dose not given beside the values. Summed up: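 In this whole-organism assay, larval and/or adult worms of Schistosoma mansoni (Puerto Rican strain) were exposed to compounds from a diverse Life Chemicals library of 10,000 members. A reference drug served as positive control. Activity is stated as percent inhibition and IC50.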

For a further data set, the system named is Brugia malayi. The data set can be described thus: WHO-TDR: Lymphatic Filariasis. Format: functional. On the set-up: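 tested at 10 µM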. An outline of the steps: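 In a whole-organism assay, Brugia malayi microfilariae were screened against a diverse Life Chemicals library that had been filtered for drug-likeness and reactive groups. That library comprised 10,000 compounds. Activity is expressed as percent inhibition and as IC50.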

The test system of a further data set is Trypanosoma cruzi. Nature of the data set: WHO-TDR: Chagas disease. Format: functional, organism-based, Homo sapiens. The settings on record: MRC5. Summed up:
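Following previously published standard procedures, with a reference drug as positive control, a whole-organism assay was run on Trypanosoma cruzi Tulahuen CL2 beta-galactosidase strain amastigotes inside MRC-5SV2 human lung fibroblast host cells. The 10,000 compounds tested formed a diverse Life Chemicals library filtered for drug-likeness and reactive groups. Results are expressed as IC50 for antiparasitic potency.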

The nature of data set [2]: WHO-TDR: Cytotoxicity. Format: toxicity, cell-based. The settings on record: human, MRC5 cells.
For the next data set, the system named is Onchocerca ochengi. The data set can be described thus: WHO-TDR: Onchocerciasis. It is filed as functional. Also noted: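 at 12.5 µM on microfilariae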. An outline of the steps: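 Microfilariae of Onchocerca ochengi or Onchocerca lienalis, animal pathogens standing in for the human parasite, were exposed to compounds in a whole-organism screen. The compounds came from a 10,000-compound diverse Life Chemicals library filtered for drug-likeness and reactive groups. Results are expressed as percent inhibition and IC50.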

As usually defined, the IC50 is the concentration at which inhibition is half-maximal. In general, % Inhibition refers to the drop in the measured response relative to a control, in per cent. Take `CCOc1ccccc1C(=O)Nc1sc(SCC(N)=O)nc1-c1ccccc1`: the IC50 is 3.97 µg/mL (≈ 9.6 µM) in data set [1]; above 12.4 µg/mL in the data set with Plasmodium falciparum K1; above 12.4 µg/mL in the data set with Leishmania infantum; 7.06 µg/mL (≈ 17.1 µM) with Trypanosoma cruzi; above 12.4 µg/mL in data set [2]. For the same molecule, the “% Inhibition” value worked out at 0% in the data set on Schistosoma mansoni, 0% in the data set with Brugia malayi and 100% in the data set with Onchocerca ochengi.
Consider `CCc1cccc2sc(NC(=O)C3CCCCN3S(C)(=O)=O)nc12` (configuration not stated), for which the IC50 is 3.09 µg/mL (≈ 8.4 µM) in data set [1]; above 11 µg/mL with Plasmodium falciparum K1; above 11 µg/mL in the data set with Leishmania infantum; 3.8 µg/mL (≈ 10.3 µM) in the data set on Trypanosoma cruzi; above 11 µg/mL in data set [2]. In addition, the “% Inhibition” value was determined as 0% with Schistosoma mansoni, 0% with Brugia malayi and 100% with Onchocerca ochengi.
As to `CN(C1CC1)S(=O)(=O)c1ccc(C(=O)Nc2nnc(-c3ccc(Br)s3)o2)cc1`, the IC50 in data set [1] was 4.75 µg/mL (≈ 9.83 µM); in the data set with Plasmodium falciparum K1, above 14.5 µg/mL; in the data set on Leishmania infantum, 4.69 µg/mL (≈ 9.71 µM); in the data set on Trypanosoma cruzi, 4.76 µg/mL (≈ 9.85 µM); in data set [2] it was 3.91 µg/mL (≈ 8.09 µM). Besides, the “% Inhibition” value with Schistosoma mansoni was 0%; with Brugia malayi, 0%; in the data set on Onchocerca ochengi, 100%.
For the molecule `Cc1cc(C)c(S(=O)(=O)NCCNc2ccc(Nc3cccc(C)n3)nn2)c(C)c1`, the IC50 in data set [1] turned out to be 4.14 µg/mL (≈ 9.71 µM); in the data set on Plasmodium falciparum K1, 2.41 µg/mL (≈ 5.65 µM); in the data set on Leishmania infantum, 5.4 µg/mL (≈ 12.7 µM); with Trypanosoma cruzi, 4.46 µg/mL (≈ 10.5 µM); in data set [2], 6.74 µg/mL (≈ 15.8 µM). In addition, the “% Inhibition” value with Schistosoma mansoni amounted to 33.3%; in the data set on Brugia malayi, 0%; in the data set on Onchocerca ochengi, 100%.
`O=C(c1ccccc1)N1CCN(c2ccc(Nc3ccccn3)nn2)CC1`: the IC50 in data set [1] is above 10.8 µg/mL; in the data set with Plasmodium falciparum K1, above 10.8 µg/mL; in the data set with Leishmania infantum, 0.35 µg/mL (≈ 0.971 µM); with Trypanosoma cruzi, above 10.8 µg/mL; in data set [2], above 10.8 µg/mL. Also, the “% Inhibition” value in the data set with Schistosoma mansoni, with Brugia malayi and in the data set on Onchocerca ochengi was 0% throughout.
Consider `COc1ccc(C)c2sc(N(CCCn3ccnc3)C(=O)Cc3ccccc3)nc12`, for which the IC50 in data set [1] is 3.3 µg/mL (≈ 7.85 µM); in the data set with Plasmodium falciparum K1, 0.615 µg/mL (≈ 1.46 µM); in the data set on Leishmania infantum, above 13.7 µg/mL; in the data set on Trypanosoma cruzi it was 0.644 µg/mL (≈ 1.53 µM); in data set [2], 4.07 µg/mL (≈ 9.68 µM). Also, the “% Inhibition” value with Schistosoma mansoni is 0%; with Brugia malayi it was 0%; with Onchocerca ochengi it was 100%.
On to `COc1cccc(-c2cc(CC(=O)Nc3nc(C)cs3)no2)c1`, for which the IC50 in data set [1] was above 9.88 µg/mL; in the data set with Plasmodium falciparum K1, 4.59 µg/mL (≈ 13.9 µM); with Leishmania infantum, above 9.88 µg/mL; in the data set with Trypanosoma cruzi it was above 9.88 µg/mL; in data set [2] it was above 9.88 µg/mL. Further, the “% Inhibition” value in the data set with Schistosoma mansoni is 0%; in the data set on Brugia malayi, 0%; with Onchocerca ochengi it was 100%.
For `O=C(Nc1ccccc1)N1CCN(c2ccc(Nc3ccccn3)nn2)CC1`, the IC50 in data set [1] was above 11.3 µg/mL; with Plasmodium falciparum K1 it was above 11.3 µg/mL; in the data set with Leishmania infantum it was above 11.3 µg/mL; in the data set with Trypanosoma cruzi, above 11.3 µg/mL; in data set [2], 11.3 µg/mL (≈ 30 µM). For the same molecule, the “% Inhibition” value with Schistosoma mansoni was determined as 0%; in the data set with Brugia malayi, 0%; with Onchocerca ochengi it was 100%.
With `Cc1ccnc(Nc2ccc(N3CCN(C(=O)Nc4cccc(F)c4)CC3)nn2)c1`, the IC50 in data set [1] was 5.79 µg/mL (≈ 14.2 µM); in the data set with Plasmodium falciparum K1 it was above 12.2 µg/mL; with Leishmania infantum, above 12.2 µg/mL; in the data set with Trypanosoma cruzi, above 12.2 µg/mL; in data set [2], above 12.2 µg/mL. For the same molecule, the “% Inhibition” value in the data set with Schistosoma mansoni came to 0%; in the data set on Brugia malayi it was 75%; with Onchocerca ochengi, 100%.
Turning to `CCCC(=O)N1CCN(c2ccc(Nc3ccncc3)nn2)CC1`, the IC50 in data set [1] is above 9.79 µg/mL; with Plasmodium falciparum K1, above 9.79 µg/mL; in the data set on Leishmania infantum, 0.317 µg/mL (≈ 0.971 µM); in the data set on Trypanosoma cruzi, above 9.79 µg/mL; in data set [2], above 9.79 µg/mL. In addition, the “% Inhibition” value with Schistosoma mansoni, in the data set with Brugia malayi and in the data set with Onchocerca ochengi was 0% in each case.
With `O=C(c1ccc(F)cc1F)N1CCN(c2ccc(-c3cccnc3)nn2)CC1`, the IC50 in data set [1] is above 11.4 µg/mL; in the data set on Plasmodium falciparum K1 it was above 11.4 µg/mL; with Leishmania infantum, 0.37 µg/mL (≈ 0.97 µM); with Trypanosoma cruzi, above 11.4 µg/mL; in data set [2], above 11.4 µg/mL. Besides, the “% Inhibition” value in the data set with Schistosoma mansoni came out at 0%; with Brugia malayi, 33.33%; in the data set on Onchocerca ochengi, 0%.
For the molecule `Cc1ccccc1OCC(=O)NCCS(=O)(=O)N1CCN(Cc2ccccc2)CC1`, the IC50 (in data set [1]; with Plasmodium falciparum K1; in the data set on Leishmania infantum; in the data set with Trypanosoma cruzi; in data set [2]) was above 14 µg/mL each time. The “% Inhibition” value in the data set on Schistosoma mansoni worked out at 83.3%; in the data set on Brugia malayi, 20%; in the data set with Onchocerca ochengi, 100%.
As to `Cn1ccnc1N1CCN(CC(=O)Nc2ccccc2C(F)(F)F)CC1`, the IC50 in data set [1] was above 11 µg/mL; with Plasmodium falciparum K1, above 11 µg/mL; in the data set on Leishmania infantum it was 0.357 µg/mL (≈ 0.972 µM); in the data set on Trypanosoma cruzi it was above 11 µg/mL; in data set [2], above 11 µg/mL. Besides, the “% Inhibition” value with Schistosoma mansoni, in the data set on Brugia malayi and in the data set on Onchocerca ochengi was 0% in each case.
As to `COc1cccc(C(=O)N(CCCn2ccnc2)c2nc3c(C)c(C)ccc3s2)c1OC`, the IC50 in data set [1] was 1.34 µg/mL (≈ 2.97 µM); in the data set with Plasmodium falciparum K1, 1.28 µg/mL (≈ 2.85 µM); in the data set on Leishmania infantum, 4.73 µg/mL (≈ 10.5 µM); in the data set on Trypanosoma cruzi it was 0.648 µg/mL (≈ 1.44 µM); in data set [2], 3.15 µg/mL (≈ 6.99 µM). Also, the “% Inhibition” value is reported as 0% in the data set with Schistosoma mansoni, 0% in the data set with Brugia malayi and 100% with Onchocerca ochengi.
For the molecule `O=C(CN1CCN(c2nccn2-c2cccc(Cl)c2)CC1)Nc1ccc(F)cc1F`, the IC50 in data set [1] was 4.79 µg/mL (≈ 11.1 µM); with Plasmodium falciparum K1 it was 12.6 µg/mL (≈ 29.2 µM); with Leishmania infantum, 4.9 µg/mL (≈ 11.4 µM); in the data set with Trypanosoma cruzi it was 4.67 µg/mL (≈ 10.8 µM); in data set [2], above 15.1 µg/mL. For the same molecule, the “% Inhibition” value in the data set on Schistosoma mansoni stood at 0%; in the data set on Brugia malayi, 0%; in the data set on Onchocerca ochengi, 100%.
Turning to `COc1cccc(OCC(=O)N2CCN(c3nccn3-c3cccc(Cl)c3)CC2)c1`, the IC50 in data set [1] was 4.61 µg/mL (≈ 10.8 µM); with Plasmodium falciparum K1, 12.2 µg/mL (≈ 28.5 µM); in the data set with Leishmania infantum, 0.45 µg/mL (≈ 1.05 µM); in the data set on Trypanosoma cruzi, 9.15 µg/mL (≈ 21.4 µM); in data set [2], above 13.9 µg/mL. Moreover, the “% Inhibition” value with Schistosoma mansoni, with Brugia malayi and in the data set on Onchocerca ochengi was 0% in each case.
For the molecule `O=C(c1cccc(F)c1)N(CCCn1ccnc1)c1nc2ccc(F)cc2s1`, the IC50 is 4.17 µg/mL (≈ 10.5 µM) in data set [1]; 0.745 µg/mL (≈ 1.87 µM) in the data set with Plasmodium falciparum K1; above 13 µg/mL with Leishmania infantum; 3.32 µg/mL (≈ 8.33 µM) in the data set with Trypanosoma cruzi; above 13 µg/mL in data set [2]. For the same molecule, the “% Inhibition” value worked out at 0% with Schistosoma mansoni, 0% in the data set with Brugia malayi and 100% with Onchocerca ochengi.
As for `O=S(=O)(c1cccc(F)c1)N1CCN(c2ccc(Nc3cccnc3)nn2)CC1`, the IC50 in data set [1] is above 12.4 µg/mL; in the data set with Plasmodium falciparum K1 it was 5.44 µg/mL (≈ 13.1 µM); in the data set with Leishmania infantum it was 0.403 µg/mL (≈ 0.972 µM); in the data set with Trypanosoma cruzi it was above 12.4 µg/mL; in data set [2] it was 0.937 µg/mL (≈ 2.26 µM). The “% Inhibition” value with Schistosoma mansoni, in the data set with Brugia malayi and in the data set with Onchocerca ochengi was 0% each time.
On to `O=S(=O)(CCCOc1ccc(F)cc1)NCc1c(F)cccc1F`, for which the IC50 was above 10.8 µg/mL in data set [1]; above 10.8 µg/mL in the data set with Plasmodium falciparum K1; 0.349 µg/mL (≈ 0.971 µM) with Leishmania infantum; 5.73 µg/mL (≈ 16 µM) in the data set on Trypanosoma cruzi; above 10.8 µg/mL in data set [2]. Besides, the “% Inhibition” value in the data set on Schistosoma mansoni amounted to 0%; with Brugia malayi, 0%; in the data set with Onchocerca ochengi, 50%.
